An excerpt weighted towards active compounds, which were near 27% of everything screened.
CYP2C19 inh – human CYP2C19 inhibition; P33261; CYP2C19 Supersomes, luciferin-H EGE luminescence, 30 min; inhibition, % at 5 µM; actives 21% (n = 96,000);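 active = CYP2C19 inhibition above a set limit at 5 µM in the primary screen, cut at about 50% in these data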;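 note: plate controls were negative control wells for no effect and 2.5 mM tranylcypromine positive control for full effect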
CYP2C9 act – increases human cytochrome P450 2C9 activity; activation factor at 5 µM; AID 1024; actives 1.4% (n = 96,000); recombinant CYP2C9, luciferin-H conversion, luminescence; stronger effect = higher value; factor 1 = untreated enzyme, 0 = blocked;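 active = activation factor of 2 or more for CYP2C9 at a 5 µM dose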;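 note: 0 = sulfaphenazole-blocked wells and 1 = vehicle-only wells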
CYP2C9 inh – inhibitors of human CYP2C9. actives 20% (n = 96,000). P11712. inhibition, % at 5 µM. CYP2C9 Supersomes, luciferin-H conversion, luminescence;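 active = blocking of liver enzyme CYP2C9 beyond about 50% at 5 µM, limit read from the data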
CYP2C19 activ – activators of human cytochrome P450 2C19 | P33261 | recombinant CYP2C19, luciferin-H EGE luminescence; stronger effect = higher value; 0 = fully inhibited enzyme, 1 = untreated enzyme | activation factor at 5 µM | AID 1025 | 96,000 tested, under 10 active;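 active = activation factor of at least 2 at 5 µM in the primary screen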;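 note: 0 = wells with 2.5 mM tranylcypromine and 1 = vehicle-only wells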
Cav32 inh – human Cav3.2 channel inhibition, primary screen | actives 4% (n = 100,000) | B-score at 10 µM | AID 449739 | O95180 | Cav3.2-expressing cells, Fluo-4 calcium fluorescence FDSS; stronger effect = lower value;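 active = single-dose well whose peak fluorescence ratio is a statistical outlier from its plate by either plate-standardised score or position-corrected B-score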
HIV Rev-RRE inh – HIV Rev-RRE protein-RNA interaction inhibition; P05866; Rev peptide-RRE RNA binding, FRET; inhibition, % at 8 µM; actives 0.79% (n = 97,000);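 active = inhibition above the screen-wide mean plus 3 SD, cut at about 35% in these data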;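 note: 0% = median DMSO wells and 100% = median Neomycin B control wells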
Target sequence (P05866 whole entry, looked up): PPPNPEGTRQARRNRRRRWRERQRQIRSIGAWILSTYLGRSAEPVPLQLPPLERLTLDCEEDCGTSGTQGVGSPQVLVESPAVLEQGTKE
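Assay system: labelled RRE RNA duplex and labelled Rev peptide / Medium: HEPES pH 7.5 salt buffer with EDTA / Reagent: labelled Rev peptide / Schedule: 5 + 15 min at 25 °C / Signal: FRET, excitation 480 nm, emission 540 nm donor and 671 nm acceptor / Benchmarks: DMSO and neomycin B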
Numbers without * were called inactive; x = no result given.

SMILES	CYP2C19 inh	CYP2C9 act	CYP2C9 inh	CYP2C19 activ	Cav32 inh	HIV Rev-RRE inh
CC1CCC(NC(=O)CC2Oc3ccccc3NC2=O)CC1 (configuration not stated)	12	2.3*	-129	0.9	-1.5	-7
O=S(=O)(c1ccc(Cl)cc1)N1CCC(n2cnc3cc(C(F)(F)F)ccc32)CC1	x	x	x	x	-0.68	6
CCOc1cc(/C=N/NC(=O)COc2ccc(C)cc2)ccc1OC(=O)c1cccs1	43	0.3	69*	0.6	-3.6	4
O=C(Nc1nnc(C2CC2)s1)C1Cc2ccccc2CN1S(=O)(=O)c1cccs1 (configuration not stated)	100*	0.3	67*	0	-1.1	13
C[C@H](NC(=O)Nc1ccc2c(c1)OCCO2)C(=O)O	-12	1	-4	1.1	0.67	7
O=C(CCc1c[nH]c2ccccc12)NCC1CCCO1 (configuration not stated)	89*	3.1*	-206	0.1	0.027	8
CCC(Sc1nc2ccccc2s1)C(=O)Nc1cc(C)on1 (configuration not stated)	x	x	x	x	-2.6	7
O=C(Nc1nccs1)c1cccc(N2C(=O)c3cccc4c([N+](=O)[O-])ccc(c34)C2=O)c1	25	0.8	20	0.8	x	51*
Clc1ccc(-c2n[nH]c3c2CCC3)cc1Cl	13	0.6	38	0.9	-0.93	14
COc1ccc(N2C(=O)CCC(C(=O)c3ccccc3)=C2C)cc1	95*	0.6	37	0.1	0.12	x
O=C(NCCc1cccc(F)c1)[C@@H]1CSC2c3ccccc3C(=O)N21 (some centres not stated)	21	0.7	28	0.8	-1	3
Cc1oc(-c2ccc(Cl)cc2)nc1CSCC(=O)NCCCN1CCOCC1	12	0.9	12	0.9	1.1	8
COc1ccccc1CC1(C)NC(=O)N(CC(=O)N2CCc3ccccc3C2)C1=O (configuration not stated)	12	0.3	70*	0.9	1	-2
COc1ccc2oc(/C=C/N(C)C)c(C(=O)c3ccc(Cl)cc3)c2c1	16	0.8	16	0.8	-1.7	-1
C=CCSc1nc(C)cc(/C=C\c2ccccc2)c1C#N	7	2.2*	-117	0.9	-3	5
COc1ccc(NC(=O)c2sccc2SCc2cccc(C(F)(F)F)c2)cc1	50*	0.3	69*	0.5	-5.1	15
COc1cccc(C(=O)Cn2c(=O)n(CC3CCCO3)c(=O)c3ccccc32)c1 (configuration not stated)	19	0.6	42	0.8	x	2
O=C(CCN1c2ccccc2Sc2ccccc21)OCc1nnc(-c2ccccc2)o1	96*	0	95*	0	-3	x
O=C(NCCCCc1ccccc1)C1CC(c2ccc(C(F)(F)F)cc2)=NO1 (configuration not stated)	x	x	x	x	-0.71	x
O=C(Sc1nnc(-c2ccccc2)o1)N1c2ccccc2Sc2ccccc21	x	x	x	x	-0.6	0
O=C(Nc1ccccc1)N1CC=C(c2ccccc2)CC1	33	0.8	19	0.7	-0.99	-1
COC(=O)CSc1ccc2c(N)c(C(=O)OC)sc2c1	39	0.7	33	0.6	0.025	x
COc1ccc(S(=O)(=O)N2CCC(C(=O)N3CCCC3)CC2)cc1Cl	89*	0.8	22	0.1	0.031	11
CCOCCn1c(CN2CCN(c3cccc(Cl)c3)CC2)nc2c1c(=O)n(C)c(=O)n2C	50	0.2	80*	0.5	-1.6	5
CSCC[C@H](NC(=O)OC(C)(C)C)c1nnc(SCc2ccc(F)cc2)o1	88*	0.2	78*	0.1	-3.5	0
SMILES	CYP2C19 inh	CYP2C9 act	CYP2C9 inh	CYP2C19 activ	Cav32 inh	HIV Rev-RRE inh
Cn1c(-c2ccccc2O)cc2ccccc21	x	x	x	x	-0.39	5
O=C(NS(=O)(=O)c1ccccc1)c1ccccc1	-17	0.8	19	1.2	0.26	2
CCOC(=O)c1c(N)sn(-c2ccccc2)c1=S	17	0.9	14	0.8	0.091	1
O=Nc1c(O)n(Cc2ccc(Cl)cc2Cl)c2ccccc12	33	0.4	60*	0.7	0.13	23
COc1ccc(C(=O)COC(=O)[C@H](C)Nc2ccc(C(F)(F)F)cc2[N+](=O)[O-])c(OC)c1	1	0.8	24	1	-1.8	19
CCn1cc(C(=O)NCC2CCCO2)c(=O)c2cc(S(=O)(=O)N(C)C)ccc21 (configuration not stated)	x	x	x	x	2	4

Assay outcomes from PubChem BioAssay.
